Assay results: ChEMBL document CHEMBL3243966, “Synthesis of substituted 1-hydroxy-2-naphthanilides as potential cestodicidal agents” (J Med Chem, 1978)
Calls of active or inactive are those of the source. No cut-off for these calls is given here.

Experiments:
[1] = system: Rodentolepis nana; test: Cestodicidal activity against Hymenolepis nana infected in rat assessed as reduction in 98 to 100% of worm load at 250 mg/kg, po after 3 days; format: functional, organism-based; set-up: dose 250 mg/kg
Outline: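 Newly weaned male Freiburg-strain rats (25-30 g) infected orally with 200 viable H. nana ova; faecal ova-positive animals treated on day 15 after overnight fast. Single oral dose, starting at 250 mg/kg, then 100, 50, 13, 7.5 mg/kg; three treated, three untreated controls per group. Sacrificed day 3 post-treatment after fasting; small intestine worms collected and scored. Minimum effective dose: lowest giving score ≤10% of control.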

[2] = system: Rodentolepis nana; test: Cestodicidal activity against Hymenolepis nana infected in po dosed rat assessed as […] after 3 days; format: functional; settings: 72 h, read-out: MED
[3] = Cestodicidal activity against Hymenolepis diminuta infected in rat assessed as reduction in worm load at 10 mg/kg, po relative to control; format: functional; set-up: scale not given: the % may be the effect or the level left
Outline: (§1)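 Single oral 10 mg/kg dose, with worm-load reduction as the read-out. H. diminuta was tested in rats; Taenia sp. was tested in naturally infected dogs.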

[4] = system: Taenia; test: Cestodicidal activity against Taenia species infected in dog assessed as reduction in worm load at 10 mg/kg, po relative to control; format: functional; set-up: scale not given: the % may be the effect or the level left; outline: as §1
[5] = system: Rattus norvegicus; test: Toxicity in rat at 5 g/kg, po; format: organism-based; settings: in vivo, 5000 mg/kg
[6] = system: Rattus norvegicus; test: Toxicity in rat at 5 g/kg, ip; format: organism-based; settings: in vivo, 5000 mg/kg
[7] = system: Rattus norvegicus; test: Toxicity in rat at 5 g/kg, po assessed as mortality; format: organism-based; settings: in vivo, 5000 mg/kg
[8] = system: Rattus norvegicus; test: Toxicity in rat at 5 g/kg, ip assessed as mortality; format: organism-based; settings: in vivo, 5000 mg/kg
[9] = system: Rattus norvegicus; test: Toxicity in rat infected with Hymenolepis nana at 1 g/kg; format: organism-based; settings: in vivo, 1000 mg/kg
Outline: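 Young rats infected with H. nana received 1 g/kg, and tolerance was assessed.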

[10] = system: Mastomys natalensis; test: Toxicity in po dosed natal multimammate mouse; format: organism-based; settings: in vivo
Outline: (§2)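 Acute toxicity study in Mastomys natalensis and dogs, with the compound given orally or intraperitoneally.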

[11] = system: Mastomys natalensis; test: Toxicity in ip dosed natal multimammate mouse; format: organism-based; settings: in vivo; outline: as §2
[12] = system: Canis familiaris; test: Toxicity in po dosed dog; format: organism-based, Canis lupus familiaris; settings: in vivo; outline: as §2
[13] = system: Canis familiaris; test: Toxicity in ip dosed dog; format: organism-based, Canis lupus familiaris; settings: in vivo; outline: as §2

| Compound | Activity [1] | further results |
| --- | --- | --- |
| O=c1c2cc(Br)c3ccccc3c2oc(=S)n1-c1ccccc1[N+](=O)[O-] | inactive | – |
| O=C(Nc1ccc([N+](=O)[O-])cc1)c1ccc2ccccc2c1O | inactive | – |
| O=c1c2ccc3ccccc3c2oc(=S)n1-c1ccc(Cl)c([N+](=O)[O-])c1 | inactive | – |
| Nc1ccc(NC(=O)c2ccc3ccccc3c2O)cc1 | inactive | – |
| Nc1ccccc1NC(=O)c1ccc2ccccc2c1O | inactive | – |
| CN1CCN(c2ccc(NC(=O)c3ccc4ccccc4c3O)cc2[N+](=O)[O-])CC1 | inactive | – |
| Nc1ccccc1NC(=O)c1cc(Br)c2ccccc2c1O | inactive | – |
| O=c1c2ccc3ccccc3c2oc(=S)n1-c1ccc([N+](=O)[O-])cc1 | inactive | – |
| O=c1c2ccc3ccccc3c2oc(=S)n1-c1ccccc1[N+](=O)[O-] | inactive | – |
| O=c1c2cc(Br)c3ccccc3c2oc(=S)n1-c1ccc(Cl)cc1[N+](=O)[O-] | inactive | – |
| O=c1oc2c(ccc3ccccc32)c(=O)n1-c1ccc([N+](=O)[O-])cc1Cl | inactive | – |
| O=C(Nc1ccc(Cl)cc1[N+](=O)[O-])c1cc(Br)c2ccccc2c1O | – | minimal effective dose [2]: 250 mg/kg |
| O=C(Nc1ccc(N2CCCCC2)c([N+](=O)[O-])c1)c1ccc2ccccc2c1O | inactive | – |
| O=c1oc2c(cc(Br)c3ccccc32)c(=O)n1-c1ccc([N+](=O)[O-])cc1Cl | inactive | – |
| O=C(Nc1ccc(N2CCCC2)c([N+](=O)[O-])c1)c1ccc2ccccc2c1O | inactive | – |
| O=C(Nc1ccc(N=C=S)cc1)c1ccc2ccccc2c1O | – | minimal effective dose [2]: 100 mg/kg |
| Nc1cc(NC(=O)c2ccc3ccccc3c2O)ccc1Cl | inactive | – |
| O=C(Nc1ccc(Cl)cc1Cl)c1ccc2ccccc2c1O | inactive | – |
| O=C(Nc1ccc([N+](=O)[O-])cc1Cl)c1ccc2ccccc2c1O | inactive | – |
| O=C(Nc1ccc([N+](=O)[O-])cc1)c1cc(Br)c2ccccc2c1O | – | minimal effective dose [2]: 100 mg/kg |
| CC1CCCN(c2ccc(NC(=O)c3ccc4ccccc4c3O)cc2[N+](=O)[O-])C1 (stereo not given) | inactive | – |
| O=C(Nc1ccc(Cl)c([N+](=O)[O-])c1)c1ccc2ccccc2c1O | inactive | – |
| Nc1ccc(NC(=O)c2cc(Br)c3ccccc3c2O)c(Cl)c1 | inactive | – |
| O=c1c2ccc3ccccc3c2oc(=S)n1-c1ccc(Cl)cc1[N+](=O)[O-] | inactive | – |
| O=C(Nc1ccc(Cl)cc1Cl)c1cc(Br)c2ccccc2c1O | – | minimal effective dose [2]: 50 mg/kg |

| Compound | Activity [1] | further results |
| --- | --- | --- |
| Nc1ccc(NC(=O)c2ccc3ccccc3c2O)c(Cl)c1 | inactive | – |
| O=C(Nc1ccc(N=C=S)cc1Cl)c1cc(Br)c2ccccc2c1O | – | minimal effective dose [2]: 250 mg/kg |
| O=C(Nc1ccc(Cl)cc1[N+](=O)[O-])c1ccc2ccccc2c1O | inactive | – |
| O=c1oc2c(ccc3ccccc32)c(=O)n1-c1ccc(Cl)c([N+](=O)[O-])c1 | inactive | – |
| O=C(Nc1ccc(N2CCN(c3ccccc3)CC2)c([N+](=O)[O-])c1)c1ccc2ccccc2c1O | inactive | – |
| O=c1c2cc(Br)c3ccccc3c2oc(=S)n1-c1ccc([N+](=O)[O-])cc1 | inactive | – |
| O=C(Nc1ccccc1[N+](=O)[O-])c1ccc2c(Br)cccc2c1O | – | minimal effective dose [2]: 250 mg/kg |
| O=C(Nc1ccc([N+](=O)[O-])cc1Cl)c1cc(Br)c2ccccc2c1O | – | minimal effective dose [2]: 13 mg/kg |
| O=C(Nc1ccc([N+](=O)[O-])cc1Cl)c1cc(Cl)ccc1O [NICLOSAMIDE] | – | minimal effective dose [2]: 50 mg/kg |
| O=c1oc2c(cc(Br)c3ccccc32)c(=O)n1-c1ccc(Cl)cc1Cl | inactive | – |
| O=c1oc2c(ccc3ccccc32)c(=O)n1-c1ccccc1[N+](=O)[O-] | inactive | – |
| Nc1ccc(NC(=O)c2cc(Br)c3ccccc3c2O)cc1 | inactive | – |
| O=C(Nc1ccccc1[N+](=O)[O-])c1ccc2ccccc2c1O | inactive | – |
| O=c1c2ccc3ccccc3c2oc(=S)n1-c1ccc(Cl)cc1Cl | inactive | – |
| O=c1oc2c(ccc3ccccc32)c(=O)n1-c1ccc([N+](=O)[O-])cc1 | inactive | – |
| CC1CCN(c2ccc(NC(=O)c3ccc4ccccc4c3O)cc2[N+](=O)[O-])CC1 | inactive | – |
| O=c1oc2c(ccc3ccccc32)c(=O)n1-c1ccc(Cl)cc1Cl | inactive | – |
| O=c1c2ccc3ccccc3c2oc(=S)n1-c1ccc([N+](=O)[O-])cc1Cl | inactive | – |
| Nc1cc(Cl)ccc1NC(=O)c1ccc2ccccc2c1O | inactive | – |
| O=c1c2cc(Br)c3ccccc3c2oc(=S)n1-c1ccc([N+](=O)[O-])cc1Cl | inactive | – |
| O=C(Nc1ccc(N=C=S)cc1Cl)c1ccc2ccccc2c1O | – | minimal effective dose [2]: 7.5 mg/kg; Activity [3]: 100%; Activity [4]: 100%; Activity [5]: Non-toxic; Activity [6]: Non-toxic; Activity [7]: Non-toxic; Activity [8]: Non-toxic; Activity [9]: Non-toxic; Activity [10]: Non-toxic; Activity [11]: Non-toxic; Activity [12]: Non-toxic; Activity [13]: Non-toxic |
| O=C(Nc1ccc(N2CCOCC2)c([N+](=O)[O-])c1)c1ccc2ccccc2c1O | inactive | – |
| O=C(Nc1ccc(Cl)c(N=C=S)c1)c1cc(Br)c2ccccc2c1O | – | minimal effective dose [2]: 100 mg/kg |
| O=c1oc2c(cc(Br)c3ccccc32)c(=O)n1-c1ccc(Cl)cc1[N+](=O)[O-] | inactive | – |
